# An excerpt weighted towards active compounds, which were near 3.4% of everything screened.
# ANO1 block = inhibitors of mouse TMEM16A calcium-activated chloride channel | AID 588511 | Q8BHY3 | hit rate 1.2% among 310,000 | HEK293 TMEM16A/YFP iodide influx fluorescence, ionomycin | normalized B-score (activity score, 25-100; higher = stronger inhibition) at 10 µM;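 active means ratio plate-corrected score three or more library SD toward inhibition, starting fluorescence score within five deviations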;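 further: score derived from kinetic fluorescence span divided by baseline fluorescence per well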
# MC4R antag cAMP = blocks human MC4R cAMP signaling; P32245; MC4R-expressing cells, MTII-stimulated cAMP, LANCE TR-FRET; inhibition, % at 6.5 µM; hit rate 0.48% among 360,000; AID 540295;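 active means inhibition above its plate's cutoff, the mean of tested wells on that plate plus 3 SD, cut at about 29% in these data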;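 further: 0% = Melanotan II alone and 100% = Melanotan II plus saturating MCL0020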
# Target sequence (P32245 whole entry, looked up): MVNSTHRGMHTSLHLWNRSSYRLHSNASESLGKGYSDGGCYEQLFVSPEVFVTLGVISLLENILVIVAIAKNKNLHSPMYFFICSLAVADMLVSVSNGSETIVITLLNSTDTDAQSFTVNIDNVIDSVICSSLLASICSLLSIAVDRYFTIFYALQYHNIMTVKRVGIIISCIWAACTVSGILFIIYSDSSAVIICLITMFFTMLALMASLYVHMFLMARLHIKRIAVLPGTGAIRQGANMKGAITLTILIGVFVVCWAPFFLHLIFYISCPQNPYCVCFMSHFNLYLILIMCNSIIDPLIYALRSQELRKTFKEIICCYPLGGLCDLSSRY
#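 System – human MC4R-expressing U2OS cells · Also added – Melanotan II · Dosing – one concentration, 6.5 µM nominal · Timing – 30-min compound, 1-h challenge, 1-h detection, room temperature · Measured by – Eu-cAMP/anti-cAMP TR-FRET, emission 671 nm · Replicates – singlicate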
# beta cell repl = inducers of beta-cell replication in MIN6 cells | MIN6 cells proliferation, ATPlite luminescence, 48 h; cells starved in 0.2% serum; 100% = growth in 10% serum | proliferation, % at 10 µM | hit rate 0.29% among 330,000;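 active means compounds whose signal lies at least 3.5 SD above the mean of all wells on their plate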;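 further: 0% = DMSO-treated cells in low-serum medium and 100% = 10% serum control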
# HTR2A ag = activates the mouse 5-HT2A serotonin receptor; P35363; CHO-K1 mHTR2A beta-arrestin complementation, luminescence; percent of 30 µM serotonin response; activation, % at 7.6 µM; hit rate 0.66% among 360,000;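 active means activation above a run cutoff, the mean activation of all tested compounds plus 3 SD, cut at about 14% in these data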;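 further: 0% = plate median of compound wells and 100% = 30 µM serotonin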
# MC4R barr agon = human MC4R agonism via beta-arrestin | AID 540308 | U2OS MC4R beta-arrestin complementation, luminescence; percent of melanotan II response, DMSO zero | activation, % at 8.9 µM | P32245 | hit rate 0.98% among 360,000;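 active means activation above a per-plate cutoff, the mean activation of sample wells on that plate plus 3 SD, cut at about 8% in these data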
# ANO1 activ = mouse TMEM16A channel activation, primary screen | HEK293 TMEM16A/YFP-H148Q/I152L, iodide quench fluorescence; stronger effect = lower value | B-score at 10 µM | hit rate 0.3% among 340,000 | AID 623877;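 active means fluorescence-ratio B-score plate-corrected deviation score at least 3 library SD below zero, with starting fluorescence score within 5 deviations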;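 further: channel opened by trigger with iodide after compound preincubation; score built on the fluorescence ratio of max minus min over baseline; more negative score means more quench and so TMEM16A activation or potentiation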
# TMEM16A reconf = reconfirmed blocker of mouse TMEM16A calcium-activated chloride channel | hit rate 39% among 2,300 | inhibition, % at 10 µM | AID 652189 | HEK293 TMEM16A/YFP-H148Q, iodide quench fluorescence; ionomycin added to raise cell calcium | shares compounds with ANO1 block;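 active means mean duplicate percent inhibition, scaled so buffer wells are 0 and the reference blocker 100, over three buffer SD above buffer mean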
# HEK293 Ca mobil = calcium mobilization counter-screen hit for TMEM16A inhibitor series. shares compounds with ANO1 block. TMEM16A/YFP HEK293, Fluo4 calcium mobilization. calcium response (% of ionomycin), % at 10 µM. hit rate 2% among 2,300;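 active means duplicate-averaged calcium signal over 20% of the ionomycin maximum, relative to buffer baseline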;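 further: each well's signal is peak minus trough fluorescence divided by its pre-addition baseline; 0% = buffer wells and 100% = ionomycin wells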
# YFP-HEK293 quench = acts in parental YFP-HEK293 cells lacking TMEM16A, counter-screen; iodide YFP quench, ionomycin; 2,300 tested, under 10 active; shares compounds with ANO1 block; YFP ratio F(max-min)/F0 at 10 µM;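 active means yellow fluorescent protein signal ratio exceeding the buffer control mean by over 5 SD of those controls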;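 further: ratio is mean of duplicate wells from kinetic YFP trace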
# ClC-1 inh = selectivity of TMEM16A inhibitors: inhibition of rat ClC-1 chloride channel. shares compounds with ANO1 block. CHO ClC-1-YFP, iodide influx fluorescence quench; iodide control reads 0, buffer control 100. ratio percent, % at 10 µM. 2,300 tested, under 10 active. AID 652236;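 active means duplicate-mean ratio percent above the mean of iodide-only control wells, which defines zero, plus 5 of their SD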;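 further: higher percent means stronger block of ClC-1 iodide influx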
# An asterisk follows results filed as active; i = inactive; . = no result shown.
SMILES,ANO1 block,MC4R antag cAMP,beta cell repl,HTR2A ag,MC4R barr agon,ANO1 activ,TMEM16A reconf,HEK293 Ca mobil,YFP-HEK293 quench,ClC-1 inh
COc1cc(/C=C2/CCC/C(=C\c3cc(O)c(OC)c(Cl)c3)C2=O)cc(Cl)c1O,i,-9,-6,-5,2,i,i,i,-0.78,-38
Cc1ccccc1C(=O)N1CCN(c2ccc(NC(=O)c3ccco3)cc2Cl)CC1,100*,-1,-2,4,0,i,i,i,-1,-6
CN1CCN(c2ccc(NC(=O)c3sc4ccccc4c3Cl)cc2)CC1,i,6,-7,-2,-3,i,.,.,.,.
O=C1C=C(N2CCN(c3ccccn3)CC2)C(=O)c2c(O)ccc(O)c21,.,-12,.,0,-1,i,.,.,.,.
COc1cc(OC)c(C(=O)Nc2cc(S(=O)(=O)N3CCOCC3)ccc2N2CCOCC2)cc1OC,.,-42,.,0,-1,.,.,.,.,.
CCCn1c(C(C)Nc2nc(-c3cccc(Br)c3)cs2)nc2ccccc21 (centres undefined),i,6,-3,-4,0,i,.,.,.,.
CCOC(=O)C1=C(c2ccccc2)OC(N)=C(C#N)C1c1ccco1 (centres undefined),25*,13,-2,1,1,i,i,i,-0.86,-4
CC(=O)Nc1ccc(S(=O)(=O)CCC#N)cc1,i,3,1,6,1,i,i,i,-1.1,-18
CCCCSc1nc(C)cc(C)c1S(=O)(=O)c1ccccc1C,100*,2,-3,-2,1,i,22%*,i,-1,-8
CN(CC(=O)Nc1ccc(Cl)c(C(F)(F)F)c1)C(=O)Cc1n[nH]c(=O)c2ccccc12,100*,17,-4,-9,-2,i,26%*,i,-0.89,3
O=C(NCc1ccncc1)c1nc(-c2ccc(C(F)(F)F)cc2)no1,25*,6,-4,-2,-2,i,18%*,i,-0.83,-1
CCCC(CCC)C(=O)Nc1c[nH]c(=O)[nH]c1=O,100*,1,-1,0,1,i,i,i,-0.99,-22
CC(C)(C)NC(=O)Cn1c(SCC(N)=O)nc2ccccc21,100*,-1,5,1,-2,i,i,i,-1.1,-8
CC(c1ccco1)N(C(=O)CSc1ccc(Br)cc1)c1ccccn1 (centres undefined),100*,5,-5,-2,-1,i,18%*,i,-1.2,-14
CNc1ccccc1C(C)(C)c1cc(-c2cccc(OC)c2)no1,25*,6,-5,6,-1,i,23%*,i,-0.85,-4
O=C(CN1C(=O)C2CC=CCC2C1=O)NCc1ccc2c(c1)OCO2 (centres undefined),25*,0,2,-1,-1,i,i,i,-0.98,-14
c1coc(CNc2nc3nonc3nc2NCc2ccco2)c1,25*,6,-6,-2,-3,i,i,i,-0.89,-12
Cc1cc(C)n(C(=O)c2ccc(S(=O)(=O)NCC3CCCO3)cc2)n1 (centres undefined),i,4,0,7,-1,i,i,i,-1.2,-7
O=C(O)[C@H]1CCCC[C@H]1C(=O)NCCc1ccccc1,i,-1,0,11,-3,i,.,.,.,.
O=C(Cc1coc2ccc3ccccc3c12)NCc1ccccc1,100*,7,-3,-5,-3,i,i,i,-0.99,-6
CCn1c(N2CCN(S(=O)(=O)c3ccc(Cl)cc3)CC2)nc2ccccc21,25*,26,-2,8,-2,i,i,i,-1.3,-8
CC1C(=O)N(Cc2cn(Cc3ccco3)nn2)CCS(=O)(=O)N1Cc1ccc(-c2cccc(N(C)C)c2)cc1 (centres undefined),.,2,.,-8,0,.,.,.,.,.
CC1CCN(C(=O)C(NS(=O)(=O)c2cccc3nsnc23)c2ccccc2)CC1 (centres undefined),i,-2,-2,2,0,i,i,i,-1.4,-18
O=C(NCc1ccccc1C(F)(F)F)C1CC(O)CN1C(=O)Nc1ccccc1 (centres undefined),i,12,4,0,-2,i,i,i,-0.85,-8
O=C(NC1CCCCC1)C1CCCN1S(=O)(=O)c1cccc2nsnc12 (centres undefined),100*,3,4,3,-2,i,i,i,-1.1,-6
SMILES,ANO1 block,MC4R antag cAMP,beta cell repl,HTR2A ag,MC4R barr agon,ANO1 activ,TMEM16A reconf,HEK293 Ca mobil,YFP-HEK293 quench,ClC-1 inh
COc1ccc(NS(=O)(=O)c2ccc3oc(SC(C)C(N)=O)nc3c2)cc1 (centres undefined),25*,2,-5,4,-3,i,i,i,-0.91,-14
Cc1sc2c(=O)n3c(nc2c1C(=O)NCCCN1CCOCC1)CCCCC3,100*,14,0,-4,-3,i,i,i,-0.95,-10
Cc1nc(C(=O)N2CCc3c([nH]c4ccccc34)C2c2ccccn2)cs1 (centres undefined),i,-4,-1,-8,-3,i,.,.,.,.
CC(c1ccccc1)C1C(C#N)=C(N)SC(N)=C1C#N (centres undefined),i,14,0,0,-2,i,.,.,.,.
COc1cccc(CN2C(=O)[C@@H]3Cc4c([nH]c5ccccc45)C(C)(C)N3C2=O)c1,25*,-1,-6,-7,-2,i,18%*,i,-1.1,-8
COc1cccc(C(=O)c2cc3cc(Cl)ccc3[nH]2)c1,i,7,0,5,8,i,.,.,.,.
CC(=O)c1cccc(NS(=O)(=O)c2ccc(-c3cnc(C4CC4)o3)cc2)c1,25*,-12,-8,4,-3,i,16%*,i,-1,-17
COC(=O)[C@@]1(Cc2ccc(F)cc2)[C@H]2c3cc(C(=O)N(C)C)n(CCN4CCOCC4)c3C[C@H]2CN1C(=O)c1ccccc1,.,.,.,0,.,.,.,.,.,.
Cc1ccc(C(=O)CSc2nnc3n2CCCCC3)s1,.,14,2,-3,-1,i,.,.,.,.
Cc1cccc(Cc2c(C)nc3c(C(=O)N4CCN(Cc5ccc6c(c5)OCO6)CC4)cnn3c2C)c1,25*,-4,-5,-1,2,i,i,i,-1.1,-5

# Bioassay records (PubChem BioAssay)
